Data set [1] concerns Trichoplusia ni. Put plainly: Feeding deterrent activity against freshly molted third-instar larval stage of Trichoplusia ni (cabbage looper) in compound pretreated cabbage leaves after 3 to 5 hr by leaf disk choice bioassay. In kind it is functional, organism-based. A digest of the protocol: (§1)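 Leaf-disk choice test on greenhouse cabbage (Stonehead) leaves from 5-6-week plants. Freshly molted third-instar T. ni from a diet-reared colony (>50 generations) were starved 4-5 h. One disk had 10 μL test solution painted on each side, the other carrier solvent only. There were 25 larvae per treatment. Run ended at ~50% control disk eaten (3-5 h). Deterrence = (C−T)/(C+T)×100 from consumed areas.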

In data set [2] the test system is Trichoplusia ni. As to the kind of experiment: Oviposition deterrent activity against adult female Trichoplusia ni (cabbage looper) moths introduced along with male moths into oviposition cage containing compound pretreated cabbage leaves assessed as eggs laying on the leaf disks at 0.25% after 48 hr. It counts as functional. Put shortly: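 Choice test: one male and one female moth were caged with a control and a treated cabbage leaf (~100-110 cm²). Each side was sprayed with 0.5 mL MeOH or methanolic test solution at 0.25%. Values are mean ± SE, N = 35-40.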

Data set [3] relates to Trichoplusia ni. The conditions noted are these: in vivo, 24 h.
The subject of data set [4] is Trichoplusia ni. As to the kind of experiment: Feeding deterrent activity against freshly molted third-instar larval stage of Trichoplusia ni (cabbage looper) in compound pretreated cabbage leaves at 50 ug/cm2 after 3 to 5 hr by leaf disk choice bioassay. It counts as functional. Put shortly: as §1

As a reminder, the mortality is the share of the test organisms that died.

Each structure is given as a SMILES string.

For the compound `C=CCc1cc(OCCC(C)C)ccc1OCCC(C)C`, the DC50 in data set [1] was 15 microg/cm2. The Activity in data set [2] is listed as 20%; in data set [4] it was 83%. The same compound displayed a mortality in data set [3] of 27%.

With `C=CCc1cc(OCCC)ccc1OCCC(C)C`, in data set [1], the DC50 is on record as 15 microg/cm2. Also, the results for the Activity in data set [2] and in data set [4] were 20% and 83%, respectively. The compound also yielded a mortality in data set [3] of 27%.

On to `C=CCc1cc(OCCCC)ccc1OCCC(C)C`, for which the DC50 in data set [1] is reported as 15 microg/cm2. The values for the Activity in data set [2] and in data set [4] were 20% and 83%, respectively. This compound also registered a mortality in data set [3] of 27%.

Turning to `C=CCc1cc(OCC)ccc1OCCC(C)C`, the DC50 in data set [1] is listed as 15 microg/cm2. For the same compound, the figures for the Activity in data set [2] and in data set [4] were 20% and 83%, respectively. The mortality in data set [3] was 27%.

For `C=CCc1cc(OC)ccc1OCCC(C)C`, the DC50 in data set [1] is given as 15 microg/cm2. Further, the Activity in data set [2] is on record as 20%; in data set [4] it was 83%. The mortality in data set [3] is on record as 27%.

On to `C=CCc1cc(OCCC(C)C)ccc1OC`, for which the DC50 in data set [1] is 19 microg/cm2. For the same compound, the Activity in data set [2] was 37%; in data set [4] it was 68%. For the same compound, in data set [3], the mortality was 17%.

As to `C=CCc1cc(OCCC)ccc1OC`, the DC50 in data set [1] is listed as 19 microg/cm2. For the same compound, the Activity is listed as 37% in data set [2] and 68% in data set [4]. The mortality in data set [3] worked out at 17%.

For the compound `C=CCc1cc(OCCCC)ccc1OC`, the DC50 in data set [1] is reported as 19 microg/cm2. Besides, the Activity in data set [2] worked out at 37%; in data set [4], 68%. Besides, in data set [3], the mortality was found to be 17%.

As for `C=CCc1cc(OCC)ccc1OC`, in data set [1], the DC50 is 19 microg/cm2. Besides, the values for the Activity in data set [2] and in data set [4] were 37% and 68%, respectively. In data set [3], this compound registered a mortality of 17%.

Regarding `C=CCc1cccc(OCCCC)c1OCC`, the DC50 in data set [1] was 20 microg/cm2. In addition, the Activity is given as 31% in data set [2] and 100% in data set [4]. In data set [3], the mortality is on record as 27%.

Consider `C=CCc1cccc(OCCC(C)C)c1OCC`, for which the DC50 in data set [1] was determined as 20 microg/cm2. Besides, the Activity in data set [2] came to 31%; in data set [4], 100%. The compound also came in with a mortality in data set [3] of 27%.

For the compound `C=CCc1cccc(OCCC)c1OCC`, in data set [1], the DC50 came out at 20 microg/cm2. The Activity in data set [2] is reported as 31%; in data set [4], 100%. In data set [3], the mortality worked out at 27%.

Regarding `C=CCc1cccc(OC)c1OCC`, in data set [1], the DC50 is listed as 20 microg/cm2. In addition, the Activity in data set [2] is 31%; in data set [4] it was 100%. The compound further yielded a mortality in data set [3] of 27%.

Take `C=CCc1cccc(OCC)c1OCC`: the DC50 in data set [1] is listed as 20 microg/cm2. For the same compound, the Activity stood at 31% in data set [2] and 100% in data set [4]. Also, in data set [3], the mortality worked out at 27%.

Regarding `C=CCc1cccc(OCCC)c1OC`, the DC50 in data set [1] was 15.5 microg/cm2. Further, the Activity in data set [2] is reported as 32%; in data set [4], 100%. In addition, the mortality in data set [3] stood at 17%.

With `C=CCc1cccc(OCC)c1OC`, the DC50 in data set [1] is 15.5 microg/cm2. The Activity was 32% in data set [2] and 100% in data set [4]. In addition, the mortality in data set [3] was determined as 17%.

For the compound `C=CCc1cccc(OC)c1OC`, the DC50 in data set [1] turned out to be 15.5 microg/cm2. The Activity in data set [2] is 32%; in data set [4] it was 100%. In data set [3], this compound yielded a mortality of 17%.

With `C=CCc1cccc(OCCC(C)C)c1OC`, the DC50 in data set [1] was 15.5 microg/cm2. The Activity in data set [2] is 32%; in data set [4], 100%. The same compound had a mortality in data set [3] of 17%.

In the case of `C=CCc1cccc(OCCCC)c1OC`, in data set [1], the DC50 came out at 15.5 microg/cm2. Besides, the Activity in data set [2] turned out to be 32%; in data set [4] it was 100%. In data set [3], this compound displayed a mortality of 17%.
